Source: PubChem BioAssay (several laboratories)
S1P1 ag pot: agonists and agonism potentiators of human S1P1 receptor. P21453. S1P1 CRE-bla cells, forskolin, beta-lactamase FRET, potentiator mode; S1P1 agonist co-added at EC20, 2 nM; 100% = saturating reference agonist, 0% = basal. activation, % at 9.5 µM. 56,000 tested, 0.57% active. AID 449;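 active = activation above a cutoff set at the mean activation of all tested compounds plus 3 SD, cut at about 54% in these data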;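 also: forskolin at 4 µM as EC80 and the EC20 agonist is SEW2871; 100% = SEW2871 at its EC100 plus forskolin at EC80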
SF-1 act: SF-1 (human) activation. Q13285. CHO-K1 Gal4-SF-1 LBD luciferase reporter; % increase over DMSO SF-1-specific signal. activation, % at 10 µM. 65,000 tested, 1.9% active. AID 522;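 active = activation above the mean activation of all tested compounds plus 3 SD, cut at about 50% in these data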
Target sequence (Q13285 whole entry, looked up, the tested form may be a part): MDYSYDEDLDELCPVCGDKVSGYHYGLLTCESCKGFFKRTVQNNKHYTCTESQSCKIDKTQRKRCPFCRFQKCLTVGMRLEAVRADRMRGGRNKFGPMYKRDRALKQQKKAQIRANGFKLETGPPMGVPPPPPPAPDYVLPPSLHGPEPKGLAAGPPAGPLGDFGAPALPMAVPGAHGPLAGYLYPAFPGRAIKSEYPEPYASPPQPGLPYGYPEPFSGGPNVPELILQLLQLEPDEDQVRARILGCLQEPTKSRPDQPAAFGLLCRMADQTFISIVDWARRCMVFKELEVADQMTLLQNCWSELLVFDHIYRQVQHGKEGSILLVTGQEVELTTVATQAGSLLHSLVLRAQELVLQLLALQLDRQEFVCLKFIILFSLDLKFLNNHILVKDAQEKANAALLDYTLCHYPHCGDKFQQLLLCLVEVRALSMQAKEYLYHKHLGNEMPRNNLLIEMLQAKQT
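System: CHO-K1 cells with Gal4–hSF-1 LBD chimera plus Gal4-driven luciferase; quantity: 4,000 CHO-K1 cells per well; compound: one dose, 10 µM compound, 1% DMSO; times: 20 h compound treatment, 37 °C; measured by: SteadyLite luciferase luminescence; read-out: percent activation versus DMSO; benchmarks: DMSO and mock-transfected background; replicates: one test per compound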
M1 ag: activates the M1 muscarinic receptor; CHO-M1 cells, Fluo-4 calcium fluorescence, agonist mode; active compounds read high; B-score at 10 µM; 64,000 tested, 3% active; AID 626;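 active = fluorescence rise, raw or as B-score row- and column-corrected plate score, outside the 99.7% band of its plate's samples, either direction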
RORA act: activators of human nuclear receptor RORA; activation, % at 10 µM; 65,000 tested, 1.5% active; CHO-K1 Gal4-RORA LBD luciferase reporter, luminescence; percent increase over mock-subtracted basal signal; P35398; AID 560;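 active = activation above the mean of all tested compounds plus 3 SD, cut at about 49% in these data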;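 also: 0% = DMSO-treated RORA cells and 100% = added signal equal to DMSO minus mock-transfected cells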
S1P3 agonist: S1P3 (human) receptor agonism | S1P3 NFAT-BLA reporter cells, FRET ratio; relative to 1 µM S1P, basal subtracted | activation, % at 4.5 µM | 60,000 tested, 0.1% active | AID 373;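 active = activation above the screen-wide mean plus 3 SD, cut at about 4.5% in these data, passing the limit was not always enough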
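Assay system: CHO cells stably expressing human S1P3, Gα16 and NFAT-β-lactamase reporter. Timing: overnight plating, 4 h compound 37 °C, 2 h substrate RT. Signal: β-lactamase FRET emission ratio 460/535 nm. Measure: percent activation versus median 1 µM S1P response, basal-subtracted, per plate. Repeats: primary screen single test, confirmation screen in triplicate.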
M1 antag: M1 muscarinic receptor (rat) antagonism; P08482; CHO-M1 cells, Fluo-4 calcium, ACh EC80 antagonist mode; active compounds read low; B-score at 10 µM; 64,000 tested, 3.4% active; AID 628;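 active = calcium fluorescence response, raw or row-and-column corrected B-score, differing from the plate sample mean either way at a set confidence level, mostly lower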
M1 agonist conf: confirmation of rat M1 muscarinic receptor agonists | shares compounds with M1 ag | CHO-M1 cells, Fluo-4 calcium fluorescence, agonist mode; actives lie on both sides | fluorescence change (max-min) at 10 µM | 1,700 tested, 19% active | AID 1488;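 active = fluorescence change differs from the solvent-only DMSO control mean at a set confidence level in both duplicate runs; inconclusive = differs from solvent-only control mean in just one of two runs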;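 also: an EC20 dose of acetylcholine follows compound addition during the same imaging run; raw fluorescence intensity difference in instrument units with no normalization to controls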
M4 ag counter: rat M4 muscarinic agonism, M1 counter-screen; CHO M4/Gqi5 cells, Fluo-4 calcium fluorescence, agonist mode; actives lie on both sides; AID 1741; shares compounds with M1 ag; 1,700 tested, 9% active; fluorescence change (max-min) at 10 µM;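 active = fluorescence change differing from the plate's solvent-only control wells at 99.7% confidence in both duplicates, whether higher or lower; inconclusive = differs from solvent controls in only one of two duplicates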
The depositor's hits bear a star; u = inconclusive; x = not tested or not shown. Shown are actives, neighbours in structure and some others; about 8.8% of the full set was active somewhere.

SMILES	S1P1 ag pot	SF-1 act	M1 ag	RORA act	S1P3 agonist	M1 antag	M1 agonist conf	M4 ag counter
CCC(=O)Nc1nc2cc(OC)ccc2s1	-2	1	0.14	14	0	0.23	x	x
Cc1cc2cc(CCNC(=O)c3ccc(S(=O)(=O)N4CCOCC4)cc3)c(=O)[nH]c2cc1C	-14	10	6.7*	17	-1	-1.9	u	-67
COc1ccc(-c2cnc(N)nc2-c2ccc(OC)cc2O)cc1	45	13	0.54	4	-1	0.11	x	x
CCn1c(CCn2ccnc2C)n[nH]c1=S	-27	-10	53*	-22	-1	-7.3*	225*	u
O=C(CSc1nc(-c2ccco2)cc(C(F)(F)F)n1)Nc1ccc(C(=O)N2CCCCC2)cc1	3	-37	6.7*	0	-1	-1.1	u	u
CCOc1ccc(C2C(C#N)=C(N)Oc3n[nH]c(C)c32)cc1OC(=O)C1CC1 (stereo not given)	-3	22	4.6*	7	0	1.2	1.2	-19
CCOc1ccc(-c2nnc(-c3ccncc3)o2)cc1	20	39	0.15	36	0	-0.72	x	x
COc1cccc(NC=C2C(=O)OC(C)(C)OC2=O)c1	-8	4	-0.58	4	-1	-0.073	x	x
Brc1ccc(-c2noc(CCc3ccccc3)n2)o1	0	36	0.93	17	0	0.19	x	x
CCCCOc1ccc(C(=O)Nc2ccncc2)cc1	24	-6	11*	-8	-1	-3.7*	-17	u
Cc1ccc2c(C)nc(Nc3nc(CSc4nnnn4-c4ccccc4)cc(=O)[nH]3)nc2c1	-15	9	8.6*	-10	0	-0.6	-13	-19
O=C(C1CC(c2ccc(F)cc2)=NO1)N1CCN(c2ccccc2)CC1 (stereo not given)	9	-7	-0.91	7	0	-0.56	x	x
COC(=O)c1ccc(NC(=O)CSc2nnc(COc3ccccc3)n2C)cc1	x	8	-0.16	5	-1	0.42	x	x
CS(=O)(=O)N(CC(=O)NCc1ccncc1)Cc1ccc(Cl)cc1	x	-10	2.2*	-6	1	-0.9	-5.7	-13
O=C(c1ccc2c(c1)OCO2)N1CCN(c2ccc(Cl)cc2)CC1	2	4	-1.3	27	0	-1.2	x	x
CCOc1ccc2nc(NCCNC(=O)CC)c(C#N)cc2c1	14	-2	9.7*	10	0	-0.52	133*	71
O=C(c1ccc(Cl)cc1)N1CCN(c2nc(N3CCCCC3)nc(N3CCCCC3)n2)CC1	x	x	-0.28	x	x	0.35	x	x
COc1ccc2[nH]c(=O)c(CN(Cc3cccnc3)C(=O)Nc3ccccc3)cc2c1	4	-10	3.5*	5	0	-1	-28*	u
COc1ccccc1N=c1oc2cc(O)ccc2cc1C(=O)NCC1CCCO1 (stereo not given)	-70	21	2.1	4	3	0.031	x	x
CCOc1cc(-c2ccc(N)c(OCC)c2)ccc1N	15	-9	36*	-10	0	0.077	249*	211*
COCCCn1c(C(C)C)nc2oc3cc(OC)ccc3c(=O)c2c1=O	8	12	13*	6	0	1.8	-10	-23
CCOC(=O)C1CCCN(CCC(=O)Nc2ccc3c(c2)CCC3)C1 (stereo not given)	9	-11	16*	11	-1	-3.6*	150*	-21
CC(=O)c1cccc(NC(=O)Nc2ccc3c(c2)N(C)C(=O)CS3)c1	x	-4	3.2*	-14	x	-0.99	-8	u
O=c1c(O)c(-c2ccc(O)cc2O)oc2cc(O)cc(O)c12	-12	-4	27*	-4	-3	0.15	74*	52
